Laboratory results published in ChEMBL document CHEMBL4765324, “Synthesis and biological evaluation of novel quinoline-piperidine scaffolds as antiplasmodium agents” (Eur J Med Chem, 2020).

System: not listed separately
Assay: Selectivity index, ratio of IC50 for CHO cells to IC50 for antiplasmodial activity against chloroquine-sensitive Plasmodium falciparum NF54
Type: toxicity
Conditions: hamster, CHO cells (cytotoxicity) versus Plasmodium falciparum NF54; read-out: Ratio IC50
How it was run: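 CHO cytotoxicity measured by MTT colorimetric assay, using the antiplasmodial stock solutions. Six 10-fold dilutions in complete medium, 100 to 0.001 μg/ml, with emetine as reference. Triplicate on one occasion. IC50 from non-linear dose-response fit. NF54 IC50 came from the parasite lactate dehydrogenase assay. SI = IC50 CHO/IC50 NF54.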

Compound	selectivity ratio
C=CCN1C[C@@H](OCc2ccccc2)[C@@H](CNc2ccnc3cc(Cl)ccc23)C(C)(C)C1 (relative stereo)	10100

System: Plasmodium falciparum
Assay: Resistance index, ratio of IC50 for antiplasmodial activity against chloroquine-resistant Plasmodium falciparum K1 to IC50 for antiplasmodial activity against chloroquine-sensitive Plasmodium falciparum NF54
Type: functional
Conditions: not given
How it was run: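 Asexual blood-stage P. falciparum K1 and NF54 kept in continuous culture (modified Trager–Jensen). Growth read by parasite lactate dehydrogenase assay (modified Makler). Ten 2-fold dilutions in complete medium, from 10 μg/ml to 20 ng/ml (or 1 μg/ml to 2 ng/ml). Chloroquine as reference. Triplicate on one occasion. IC50s from non-linear dose-response fit. RI = IC50 K1/IC50 NF54.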

Compound	Ratio IC50
C=CCN1CCC(CNc2ccnc3ccccc23)C(C)(C)C1 (stereo not given)	0.3
C=CCN1CCC(CNc2ccnc3cc(Cl)ccc23)C(C)(C)C1 (stereo not given)	1.7
c1ccc(C23CCN(C2)C(CNc2ccnc4ccccc24)C3)cc1 (mixture of isomers)	1.5
Clc1ccc2c(NCC3CC4(c5ccccc5)CCN3C4)ccnc2c1 (mixture of isomers)	1.6
Oc1cccc2ccc(CNCC3CC4(c5ccccc5)CCN3C4)nc12 (mixture of isomers)	6.4
C=CCN1C[C@@H](OCc2ccccc2)[C@@H](CNCc2ccc3ccccc3n2)C(C)(C)C1 (relative stereo)	1.8
C=CCN1C[C@@H](OCc2ccccc2)[C@@H](CNc2ccnc3cc(Cl)ccc23)C(C)(C)C1 (relative stereo)	2.2
C=CCN1C[C@@H](OCc2ccccc2)[C@@H](CNCc2ccnc3ccccc23)C(C)(C)C1 (relative stereo)	1.5
C=CCN1C[C@@H](OCc2ccccc2)[C@@H](CNCc2cc3ccccc3nc2Cl)C(C)(C)C1 (relative stereo)	1.5
